Calls of active or inactive are those of the source. No cut-off for these calls is given here.
Legend:
[1] = system: SGC-7901; assay: Antiproliferative activity against cisplatin resistant human SGC-7901 cells assessed as sensitizing activity at 20 uM in presence of cisplatin; assay type: functional, cell-based
Method in brief: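 Cisplatin-resistant SGC-7901/DDP cells treated with each compound at 20 μM in combination with DDP (15 μM). Sensitizing effect read as inhibition of proliferation.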

[2] = system: SGC-7901; assay: Antiproliferative activity against cisplatin resistant human SGC-7901 cells assessed as sensitizing activity in presence of cisplatin; assay type: functional, cell-based
Method in brief: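 Cisplatin-resistant SGC-7901/DDP cells co-treated with DDP (15 μM) and compound over 1.0, 2.0, 4.0, 8.0, 12, 16, 20, 24 μM. IC50 derived from inhibition of proliferation.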

[3] = system: SGC-7901; assay: Induction of apoptosis in human SGC-7901 cells assessed as viable cells at 8 uM by FITC/PI staining based flow cytometry analysis (reference value: 94.3 %); assay type: functional; conditions: read-out: Activity
[4] = Effect on PI3K/AKT/mTOR signaling pathway in human SGC-7901 cells assessed as change in total PI3K expression at 8 to 16 uM by Western blotting analysis; assay type: cell-based; conditions: dose 8-16 µM
Method in brief: (§1)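 SGC-7901/DDP cells given DDP (15 μM) alone or with compound at 8 and 16 μM (parent) or 3 and 6 μM (derivatives). PI3K, Akt, mTOR and their phosphorylated forms detected by Western blotting.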

[5] = Effect on PI3K/AKT/mTOR signaling pathway in human SGC-7901 cells assessed as reduction in phosphorylated mTOR expression at 8 to 16 uM by Western blotting analysis; assay type: cell-based; conditions: filed as modulator, dose 8-16 µM; method in brief: as §1
[6] = Effect on PI3K/AKT/mTOR signaling pathway in human SGC-7901 cells assessed as reduction in phosphorylated AKT expression at 3 to 6 uM by Western blotting analysis; assay type: cell-based; conditions: filed as modulator, dose 3-6 µM; method in brief: as §1
[7] = system: SGC-7901; assay: Induction of cell cycle arrest in human SGC-7901 cells assessed as accumulation at G0/G1 phase at 8 to 16 uM by flow cytometry analysis; assay type: functional, cell-based; conditions: dose 8-16 µM
Method in brief: (§2)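 SGC-7901/DDP cells exposed to DDP (15 μM) with compound at 8 and 16 μM (parent) or 3 and 6 μM (derivatives). Cell-cycle distribution measured by flow cytometry, with G0/G1 fraction scored.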

[8] = Effect on PI3K/AKT/mTOR signaling pathway in human SGC-7901 cells assessed as reduction in phosphorylated AKT expression at 8 to 16 uM by Western blotting analysis; assay type: cell-based; conditions: filed as modulator, dose 8-16 µM; method in brief: as §1
[9] = system: SGC-7901; assay: Induction of apoptosis in human SGC-7901 cells assessed as early apoptotic cells at 8 uM by FITC/PI staining based flow cytometry analysis (reference value: 3.06 %); assay type: functional
[10] = Effect on PI3K/AKT/mTOR signaling pathway in human SGC-7901 cells assessed as change in total AKT expression at 8 to 16 uM by Western blotting analysis; assay type: cell-based; conditions: dose 8-16 µM; method in brief: as §1
[11] = Effect on PI3K/AKT/mTOR signaling pathway in human SGC-7901 cells assessed as change in total mTOR expression at 8 to 16 uM by Western blotting analysis; assay type: cell-based; conditions: dose 8-16 µM; method in brief: as §1
[12] = system: SGC-7901; assay: Induction of apoptosis in human SGC-7901 cells assessed as necrotic cells at 8 uM by FITC/PI staining based flow cytometry analysis (reference value: 0.068 %); assay type: functional
[13] = system: SGC-7901; assay: Induction of apoptosis in human SGC-7901 cells assessed as late apoptotic cells at 8 uM by FITC/PI staining based flow cytometry analysis (reference value: 2.56 %); assay type: functional
[14] = Effect on PI3K/AKT/mTOR signaling pathway in human SGC-7901 cells assessed as reduction in phosphorylated mTOR expression at 3 to 6 uM by Western blotting analysis; assay type: cell-based; conditions: filed as modulator, dose 3-6 µM; method in brief: as §1
[15] = Effect on PI3K/AKT/mTOR signaling pathway in human SGC-7901 cells assessed as reduction in phosphorylated PI3K expression at 8 to 16 uM by Western blotting analysis; assay type: cell-based; conditions: filed as modulator, dose 8-16 µM; method in brief: as §1
[16] = system: SGC-7901; assay: Induction of apoptosis in human SGC-7901 cells assessed as upregulation of cleaved caspase 3 expression level by Western blotting analysis; assay type: functional, cell-based; conditions: dose 3-6 µM
[17] = Effect on PI3K/AKT/mTOR signaling pathway in human SGC-7901 cells assessed as reduction in phosphorylated PI3K expression at 3 to 6 uM by Western blotting analysis; assay type: cell-based; conditions: filed as modulator, dose 3-6 µM; method in brief: as §1
[18] = Effect on PI3K/AKT/mTOR signaling pathway in human SGC-7901 cells assessed as change in total AKT expression at 3 to 6 uM by Western blotting analysis; assay type: cell-based; conditions: dose 3-6 µM; method in brief: as §1
[19] = Effect on PI3K/AKT/mTOR signaling pathway in human SGC-7901 cells assessed as change in total mTOR expression at 3 to 6 uM by Western blotting analysis; assay type: cell-based; conditions: dose 3-6 µM; method in brief: as §1
[20] = system: SGC-7901; assay: Induction of apoptosis in human SGC-7901 cells assessed as late apoptotic cells at 3 uM by FITC/PI staining based flow cytometry analysis (reference value: 2.56 %); assay type: functional
[21] = system: SGC-7901; assay: Induction of cell cycle arrest in human SGC-7901 cells assessed as accumulation at G0/G1 phase at 3 to 6 uM by flow cytometry analysis; assay type: functional, cell-based; conditions: dose 3-6 µM; method in brief: as §2
[22] = system: SGC-7901; assay: Induction of apoptosis in human SGC-7901 cells assessed as necrotic cells at 3 uM by FITC/PI staining based flow cytometry analysis (reference value: 0.068 %); assay type: functional
[23] = system: SGC-7901; assay: Induction of apoptosis in human SGC-7901 cells assessed as viable cells at 3 uM by FITC/PI staining based flow cytometry analysis (reference value: 94.3 %); assay type: functional; conditions: read-out: Activity
[24] = system: SGC-7901; assay: Induction of apoptosis in human SGC-7901 cells assessed as early apoptotic cells at 3 uM by FITC/PI staining based flow cytometry analysis (reference value: 3.06 %); assay type: functional
[25] = Effect on PI3K/AKT/mTOR signaling pathway in human SGC-7901 cells assessed as change in total PI3K expression at 3 to 6 uM by Western blotting analysis; assay type: cell-based; conditions: dose 3-6 µM; method in brief: as §1

COc1ccc(CN[C@@H]2CC[C@@H](c3ccc(Cl)c(Cl)c3)c3ccccc32)cc1 (relative stereo)
Activity [1]: Active

COc1ccc(CN[C@@H]2CC[C@@H](c3ccc(Cl)c(Cl)c3)c3ccccc32)cc1OC (relative stereo)
Activity [1]: inactive

NCCCCCCN[C@@H]1CC[C@H](c2ccc(Cl)c(Cl)c2)c2ccccc21 (relative stereo)
IC50 [2]: 18.9 µM
Activity [1]: Active

CN[C@H]1CC[C@@H](c2ccc(Cl)c(Cl)c2)c2ccccc21 [SERTRALINE]
IC50 [2]: 18.7 µM
viability at 8 µM [3]: 55.2%
Activity [4]: inactive
Activity [5]: Active
Activity [6]: Active
Activity [7]: Active
Activity [8]: Active
Activity [9]: 4.21%
Activity [10]: inactive
Activity [11]: inactive
Activity [12]: 19.7%
Activity [13]: 20.9%
Activity [14]: Active
Activity [15]: Active
Activity [16]: Dose-Dependent Effect
Activity [17]: Active

CC(C)(C)OC(=O)N1CCN(CCN[C@@H]2CC[C@@H](c3ccc(Cl)c(Cl)c3)c3ccccc32)CC1 (relative stereo)
IC50 [2]: 17.1 µM

Clc1ccc([C@@H]2CC[C@@H](NCc3ccccc3)c3ccccc32)cc1Cl (relative stereo)
Activity [1]: Active

FC(F)(F)c1cccc(CN[C@@H]2CC[C@@H](c3ccc(Cl)c(Cl)c3)c3ccccc32)c1 (relative stereo)
Activity [1]: inactive

Clc1ccc([C@@H]2CC[C@@H](NCc3cccc4ccccc34)c3ccccc32)cc1Cl (relative stereo)
Activity [1]: inactive

Clc1ccc([C@H]2CC[C@H](NCCN3CCNCC3)c3ccccc32)cc1Cl (relative stereo)
IC50 [2]: 5.2 µM
Activity [6]: Active
Activity [18]: inactive
Activity [19]: inactive
Activity [20]: 41%
Activity [21]: Active
Activity [22]: 20.3%
viability at 3 µM [23]: 34.5%
Activity [14]: Active
Activity [24]: 4.06%
Activity [1]: Active
Activity [16]: Dose-Dependent Effect
Activity [17]: Active

N[C@H]1CC[C@H](c2ccc(Cl)c(Cl)c2)c2ccccc21 (relative stereo)
Activity [1]: inactive

CC(=O)N[C@H]1CC[C@H](c2ccc(Cl)c(Cl)c2)c2ccccc21 (relative stereo)
Activity [1]: inactive

Clc1ccc([C@@H]2CC[C@@H](NCc3ccc4c(c3)OCO4)c3ccccc32)cc1Cl
Activity [1]: inactive

NCCCCN[C@@H]1CC[C@H](c2ccc(Cl)c(Cl)c2)c2ccccc21 (relative stereo)
IC50 [2]: 6.3 µM
Activity [1]: Active

CCCCN[C@@H]1CC[C@@H](c2ccc(Cl)c(Cl)c2)c2ccccc21 (relative stereo)
Activity [1]: Active

Cc1ccc(CN[C@@H]2CC[C@@H](c3ccc(Cl)c(Cl)c3)c3ccccc32)cc1 (relative stereo)
Activity [1]: inactive

Clc1ccc(CN[C@@H]2CC[C@@H](c3ccc(Cl)c(Cl)c3)c3ccccc32)cc1Cl (relative stereo)
Activity [1]: inactive

COc1cccc(CN[C@@H]2CC[C@@H](c3ccc(Cl)c(Cl)c3)c3ccccc32)c1 (relative stereo)
Activity [1]: inactive

NCCCCCCN[C@@H]1CC[C@@H](c2ccc(Cl)c(Cl)c2)c2ccccc21 (relative stereo)
IC50 [2]: 11.1 µM
Activity [1]: Active

NCCCCN[C@@H]1CC[C@@H](c2ccc(Cl)c(Cl)c2)c2ccccc21 (relative stereo)
IC50 [2]: 6.28 µM
Activity [6]: Active
Activity [19]: inactive
Activity [20]: 44.6%
Activity [21]: Active
Activity [22]: 14.1%
viability at 3 µM [23]: 30.7%
Activity [25]: inactive
Activity [14]: Active
Activity [24]: 2.67%
Activity [1]: Active
Activity [16]: Dose-Dependent Effect
Activity [17]: Active

NCCN[C@@H]1CC[C@@H](c2ccc(Cl)c(Cl)c2)c2ccccc21 (relative stereo)
IC50 [2]: 11 µM
Activity [1]: Active

O=C(CCCCl)N[C@H]1CC[C@H](c2ccc(Cl)c(Cl)c2)c2ccccc21
Activity [1]: inactive

NCCN[C@@H]1CC[C@H](c2ccc(Cl)c(Cl)c2)c2ccccc21 (relative stereo)
IC50 [2]: 10.7 µM
Activity [1]: Active

N[C@@H]1CC[C@H](c2ccc(Cl)c(Cl)c2)c2ccccc21 (relative stereo)
Activity [1]: inactive
